Data set [1] can be described thus: folding enthalpy; higher = less favourable; fluorescence melt of hairpins on a sequencing array, two-state fit. The conditions noted are these: sodium 0.088 M. An outline of the steps:
(§1)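 With Cy3 and quencher oligos annealed, library hairpins on a sequenced MiSeq flow cell were imaged for Cy3 fluorescence in 50 mM Na-HEPES pH 8.0, 25 mM NaCl, in 2.5 °C steps up to 60 °C. Melting temperature and folding enthalpy were derived from bootstrapped two-state fits of signals normalised to pre-quench Cy3 and to control constructs. Four replicates were combined by inverse variance, with fitted temperatures raised by 9.35 °C to match UV melts.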

The nature of data set [2]: melting temperature; fluorescence melt of hairpins on a sequencing array, two-state fit, raised by 9.35 °C to match UV melts. The conditions noted are these: sodium 0.088 M. An outline of the steps:
as §1

Turning to GATCGTTCAAACGATC ((((((....)))))), in data set [1], the folding enthalpy was -42.7 kcal/mol. Moreover, the Tm in data set [2] stood at 55 °C.

For GATCGTTCAACGATC ((((((...)))))), the folding enthalpy in data set [1] is -42 kcal/mol. In addition, the Tm in data set [2] was 55.5 °C.

Take GATCGTTCAGACGATC ((((((....)))))): the folding enthalpy in data set [1] is -38.9 kcal/mol. In data set [2], the Tm was determined as 55.6 °C.

GATCGTTCCGACGATC ((((((....)))))): the folding enthalpy in data set [1] is -40.9 kcal/mol. Further, the Tm in data set [2] came out at 56.1 °C.

For the sequence GATCGTTCTAACGATC ((((((....)))))), in data set [1], the folding enthalpy is -39.7 kcal/mol. Further, the Tm in data set [2] amounted to 57.3 °C.

Turning to GATCGTTCTGACGATC ((((((....)))))), in data set [1], the folding enthalpy is -44.4 kcal/mol. Also, the Tm in data set [2] is 55.5 °C.

Turning to GATCGTTCTTACGATC ((((((....)))))), the folding enthalpy in data set [1] was -40.6 kcal/mol. The Tm in data set [2] stood at 56.3 °C.

As for GATCGTTGTGACGATC ((((((....)))))), the folding enthalpy in data set [1] is -41 kcal/mol. Also, the Tm in data set [2] was found to be 60.2 °C.

Take GATCGTTTACACGATC ((((((....)))))): the folding enthalpy in data set [1] is -45.4 kcal/mol. Moreover, the Tm in data set [2] was 53.8 °C.

Take GATCGTTTATACGATC ((((((....)))))): the folding enthalpy in data set [1] was -38.7 kcal/mol. In data set [2], the Tm was 57.5 °C.

Regarding GATCGTTTGTACGATC ((((((....)))))), in data set [1], the folding enthalpy is -37.3 kcal/mol. Moreover, the Tm in data set [2] is 56 °C.

On to GATCGTTTTCACGATC ((((((....)))))), for which, in data set [1], the folding enthalpy was -45.2 kcal/mol. Further, in data set [2], the Tm stood at 55.4 °C.

For the sequence GATCTAAAACTAGATC ((((((....)))))), the folding enthalpy in data set [1] was -21.1 kcal/mol. For the same sequence, the Tm in data set [2] came out at 31.1 °C.

As to GATCTAAAGTTAGATC ((((((....)))))), the folding enthalpy in data set [1] was -26.1 kcal/mol. The Tm in data set [2] came out at 36.7 °C.

For GATCTAAATCTAGATC ((((((....)))))), the folding enthalpy in data set [1] was -25.2 kcal/mol. Also, in data set [2], the Tm was 35.4 °C.

For the sequence GATCTAAATGTAGATC ((((((....)))))), the folding enthalpy in data set [1] was -26.8 kcal/mol. Also, the Tm in data set [2] is 36.7 °C.

As to GATCTAACACTAGATC ((((((....)))))), the folding enthalpy in data set [1] was -24.6 kcal/mol. In data set [2], the Tm came out at 36.9 °C.

Regarding GATCTAACGATAGATC ((((((....)))))), in data set [1], the folding enthalpy is -29.4 kcal/mol. Moreover, the Tm in data set [2] stood at 34.1 °C.

For the sequence GATCTAACGTTAGATC ((((((....)))))), the folding enthalpy in data set [1] was -47 kcal/mol. For the same sequence, in data set [2], the Tm came out at 48.3 °C.

For the sequence GATCTAACTTTAGATC ((((((....)))))), the folding enthalpy in data set [1] is -29.9 kcal/mol. Moreover, the Tm in data set [2] was found to be 43.2 °C.

With GATCTAAGCATAGATC ((((((....)))))), the folding enthalpy in data set [1] was -32.2 kcal/mol. Further, the Tm in data set [2] amounted to 40.3 °C.

With GATCTAAGCTAGATC ((((((...)))))), in data set [1], the folding enthalpy was -21.5 kcal/mol. In data set [2], the Tm was 39.5 °C.

On to GATCTAAGCTTAGATC ((((((....)))))), for which the folding enthalpy in data set [1] was -53.5 kcal/mol. In addition, in data set [2], the Tm turned out to be 47.5 °C.

For GATCTAAGGCTAGATC ((((((....)))))), the folding enthalpy in data set [1] was -25.3 kcal/mol. For the same sequence, the Tm in data set [2] came out at 38.8 °C.

For GATCTAAGTTAGATC ((((((...)))))), in data set [1], the folding enthalpy was -29.9 kcal/mol. The Tm in data set [2] was found to be 37.3 °C.

GATCTAATACTAGATC ((((((....)))))): the folding enthalpy in data set [1] is -30.1 kcal/mol. The Tm in data set [2] turned out to be 37.4 °C.

GATCTAATCATAGATC ((((((....)))))): in data set [1], the folding enthalpy was -34.8 kcal/mol. Besides, the Tm in data set [2] was found to be 38.6 °C.

With GATCTAATTATAGATC ((((((....)))))), the folding enthalpy in data set [1] is -29 kcal/mol. In data set [2], the Tm is 37.9 °C.

Turning to GATCTACACATAGATC ((((((....)))))), the folding enthalpy in data set [1] was -44.3 kcal/mol. Moreover, the Tm in data set [2] worked out at 43.2 °C.

GATCTACCAGTAGATC ((((((....)))))): the folding enthalpy in data set [1] is -32.6 kcal/mol. Moreover, in data set [2], the Tm came out at 48.9 °C.

As for GATCTACCGATAGATC ((((((....)))))), in data set [1], the folding enthalpy is -35.5 kcal/mol. Also, in data set [2], the Tm was 37.8 °C.

In the case of GATCTACGGGTAGATC ((((((....)))))), in data set [1], the folding enthalpy was -42.6 kcal/mol. In data set [2], the Tm was 51.1 °C.

GATCTACGTGTAGATC ((((((....)))))): in data set [1], the folding enthalpy is -48.5 kcal/mol. In data set [2], the Tm turned out to be 55.2 °C.

On to GATCTACTGTAGATC ((((((...)))))), for which the folding enthalpy in data set [1] was -36.8 kcal/mol. In addition, the Tm in data set [2] stood at 41.1 °C.

Turning to GATCTACTTCTAGATC ((((((....)))))), the folding enthalpy in data set [1] is -33.5 kcal/mol. In addition, in data set [2], the Tm was 38.7 °C.

In the case of GATCTAGAACTAGATC ((((((....)))))), in data set [1], the folding enthalpy was -34.2 kcal/mol. In addition, the Tm in data set [2] worked out at 44.9 °C.

On to GATCTAGAATTAGATC ((((((....)))))), for which the folding enthalpy in data set [1] is -35 kcal/mol. For the same sequence, in data set [2], the Tm is 45.2 °C.

For the sequence GATCTAGACGTAGATC ((((((....)))))), the folding enthalpy in data set [1] is -38.9 kcal/mol. The Tm in data set [2] is 44.8 °C.

These data come from the array DNA melting data of Ke et al. (doi:10.1101/2024.01.08.574731).
